According to article PMC4390475 (Journal of pharmaceutical sciences, 2015):

How the values were obtained:
CYP3A4 = CYP3A4 (Homo sapiens, UniProt P08684); assay: CYP inhibition in human liver microsomes; assay type: in vitro ADME; conditions: 1 or 10 μM test article, 20 min, 37°C
How it was run: (§1)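 Pooled human liver microsomes (0.5 mg/mL), 2.5 mM NADPH, 3.3 mM MgCl₂, 0.1 M phosphate pH 7.4, 0.3% DMSO, probe cocktail near Km: phenacetin 25 μM (1A2), bupropion 25 μM (2B6), diclofenac 10 μM (2C9), mephenytoin 20 μM (2C19), bufuralol 10 μM (2D6), testosterone 50 μM and midazolam 4 μM (3A4). Cold acetonitrile quench; LC-MS/MS metabolite peak-area ratio over mean control ×100; n = 3.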

[1] = Stability in simulated gastric fluid; assay type: in vitro ADME; conditions: SGF pH 1.2 with pepsin, 37°C, 60 min
How it was run: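 Simulated gastric fluid (pH 1.2) contained 3.2 g/L porcine pepsin, 2 g/L NaCl and 8 mL/L 6 N HCl, stored at 2–8°C and pre-warmed to 37°C. […] Reactions were stopped with 0.1 M sodium carbonate and chilled acetonitrile containing ¹³C internal standard, filtered, and analysed by LC-MS; content is expressed relative to initial.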

Stability in plasma [2] = assay type: in vitro ADME; conditions: rat plasma diluted 1:1 with PBS, 15 μM, up to 1 h, 37°C
Stability in plasma [3] = assay type: in vitro ADME; conditions: mouse plasma diluted 1:1 with PBS, 15 μM, up to 1 h, 37°C
rat plasma proteins = assay: Plasma protein binding by gel filtration; assay type: in vitro ADME, Sprague Dawley rat; conditions: 2 h, 37°C
How it was run: (§2)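 Test compound (2.65, 13.3 and 40.0 μM final) was incubated in plasma for 2 h at 37°C. Bound compound was separated on Sephadex G-25 by spin filtration (5 min, 200 × g). Eluates were run in duplicate: EDTA addition, chloroform:methanol extraction, acetonitrile precipitation, then LC-MS/MS (MRM 751 → 195, positive ESI) against 15 plasma standards from 0 to 66.7 μM. Eluate concentration was corrected for protein dilution, measured by microbiuret against BSA standards. % bound = corrected/total (mean ± SD, n = 3).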

Stability in plasma [4] = assay type: in vitro ADME; conditions: human plasma diluted 1:1 with PBS, 15 μM, up to 1 h, 37°C
CYP2D6 = CYP2D6 (Homo sapiens, UniProt P10635); assay: CYP inhibition in human liver microsomes; assay type: in vitro ADME; conditions: 1 or 10 μM test article, 20 min, 37°C
CYP2D6, sequence (P10635 whole entry): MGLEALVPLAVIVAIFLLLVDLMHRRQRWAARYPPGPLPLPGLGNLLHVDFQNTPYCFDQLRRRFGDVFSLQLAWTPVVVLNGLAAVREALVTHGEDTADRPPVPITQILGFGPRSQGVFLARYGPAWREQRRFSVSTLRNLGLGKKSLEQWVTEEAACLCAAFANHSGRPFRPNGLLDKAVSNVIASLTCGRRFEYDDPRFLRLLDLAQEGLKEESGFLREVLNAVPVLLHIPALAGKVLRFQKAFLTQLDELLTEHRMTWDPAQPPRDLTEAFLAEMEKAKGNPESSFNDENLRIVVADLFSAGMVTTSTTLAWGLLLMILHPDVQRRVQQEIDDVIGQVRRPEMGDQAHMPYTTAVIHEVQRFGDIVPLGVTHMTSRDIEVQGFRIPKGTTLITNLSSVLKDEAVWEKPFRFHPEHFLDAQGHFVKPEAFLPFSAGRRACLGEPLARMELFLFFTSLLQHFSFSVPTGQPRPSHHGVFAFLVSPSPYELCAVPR
How it was run: as §1

CYP2C9 = CYP2C9 (Homo sapiens, UniProt P11712); assay: CYP inhibition in human liver microsomes; assay type: in vitro ADME; conditions: 1 or 10 μM test article, 20 min, 37°C
CYP2C9, sequence (P11712 whole entry): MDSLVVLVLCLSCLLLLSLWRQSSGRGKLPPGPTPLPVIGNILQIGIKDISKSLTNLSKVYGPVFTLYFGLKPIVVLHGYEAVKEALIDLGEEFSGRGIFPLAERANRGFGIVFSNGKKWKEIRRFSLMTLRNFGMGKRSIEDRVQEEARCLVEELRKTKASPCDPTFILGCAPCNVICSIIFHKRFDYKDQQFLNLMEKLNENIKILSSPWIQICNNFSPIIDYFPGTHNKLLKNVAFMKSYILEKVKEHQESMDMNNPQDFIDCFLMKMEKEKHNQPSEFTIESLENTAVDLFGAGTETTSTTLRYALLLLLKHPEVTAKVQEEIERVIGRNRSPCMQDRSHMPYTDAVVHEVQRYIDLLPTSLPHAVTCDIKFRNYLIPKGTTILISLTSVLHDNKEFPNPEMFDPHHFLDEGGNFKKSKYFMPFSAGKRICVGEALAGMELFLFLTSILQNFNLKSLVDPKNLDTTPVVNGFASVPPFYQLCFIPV
How it was run: as §1

Stability in plasma [5] = assay type: in vitro ADME; conditions: dog plasma diluted 1:1 with PBS, 15 μM, up to 1 h, 37°C
CYP2B6 = target: T1, CYP2B6 (Homo sapiens, UniProt P20813); assay: CYP inhibition in human liver microsomes; assay type: in vitro ADME; conditions: 1 or 10 μM test article, 20 min, 37°C
T1 sequence (P20813 1-491): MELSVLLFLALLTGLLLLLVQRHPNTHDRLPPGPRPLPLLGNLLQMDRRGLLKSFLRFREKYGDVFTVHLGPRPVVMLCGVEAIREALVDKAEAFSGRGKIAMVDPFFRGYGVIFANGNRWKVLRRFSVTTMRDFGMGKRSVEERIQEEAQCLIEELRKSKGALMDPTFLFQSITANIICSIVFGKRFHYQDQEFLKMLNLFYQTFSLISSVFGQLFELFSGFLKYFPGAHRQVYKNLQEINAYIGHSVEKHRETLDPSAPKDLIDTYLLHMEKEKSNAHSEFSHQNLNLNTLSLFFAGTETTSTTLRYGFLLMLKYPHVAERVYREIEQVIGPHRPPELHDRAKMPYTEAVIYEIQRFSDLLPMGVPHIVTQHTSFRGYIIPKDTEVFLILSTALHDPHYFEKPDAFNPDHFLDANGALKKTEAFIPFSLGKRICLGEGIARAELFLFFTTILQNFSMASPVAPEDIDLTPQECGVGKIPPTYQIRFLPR
How it was run: as §1

human plasma proteins = assay: Plasma protein binding by gel filtration; assay type: in vitro ADME; conditions: 2 h, 37°C
How it was run: as §2

[6] = Stability in acidic aqueous buffered solutions; assay type: physicochemical; conditions: for stability in acidic buffer: 48 h, 25°C/60%RH
How it was run: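 Test compound at 10 mg/mL was held in USP buffers: hydrochloric acid (pH 1.40), acetate (pH 4.50) and phosphate (pH 6.80). Incubation was at 25°C/60% RH in sealed, light-protected glass vials. Aliquots taken at 1, 3, 6, 24 and 48 h were diluted 10-fold and analysed by LC-MS, as for the microsomal stability samples.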

Caco-2 cells = assay: Bi-directional permeability study using Caco-2 cells; conditions: for % Recovery of Test Article A–B (mean) / % Recovery of Test Article B-A (mean): end of experiment
CYP2C19 = CYP2C19 (Homo sapiens, UniProt P33261); assay: CYP inhibition in human liver microsomes; assay type: in vitro ADME; conditions: 1 or 10 μM test article, 20 min, 37°C
CYP2C19, sequence (P33261 whole entry): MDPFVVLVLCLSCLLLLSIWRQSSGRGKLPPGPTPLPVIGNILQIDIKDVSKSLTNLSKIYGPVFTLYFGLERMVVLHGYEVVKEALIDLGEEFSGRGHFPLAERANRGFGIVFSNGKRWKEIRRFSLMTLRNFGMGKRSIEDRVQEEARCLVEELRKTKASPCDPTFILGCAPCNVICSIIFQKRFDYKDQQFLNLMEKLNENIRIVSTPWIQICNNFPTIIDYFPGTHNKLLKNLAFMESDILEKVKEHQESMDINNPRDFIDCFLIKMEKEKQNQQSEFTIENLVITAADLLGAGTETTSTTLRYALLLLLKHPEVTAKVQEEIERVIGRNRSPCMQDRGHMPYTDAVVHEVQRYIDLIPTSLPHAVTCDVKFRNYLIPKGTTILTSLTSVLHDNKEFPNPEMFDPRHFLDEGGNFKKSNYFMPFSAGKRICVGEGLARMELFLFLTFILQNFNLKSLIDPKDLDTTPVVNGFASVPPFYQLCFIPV
How it was run: as §1

[7] = Metabolic stability using pooled human liver microsomes; assay type: in vitro ADME; conditions: 10 and 50 μM, active microsomes, up to 60 min, 37°C
[8] = Permeability through Transwell plate not containing Caco-2 cells; assay type: in vitro ADME; conditions: 24-well Transwell plate not containing Caco-2 cells
How it was run: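 This run repeated the Caco-2 bi-directional protocol in a Transwell plate without cells. Test compound (10 and 50 μM final) in HBSS, pH 7.4, was placed in duplicate wells for each direction. Receiver aliquots were taken at 30, 60, 90 and 120 min into 10 mM EDTA and replaced with fresh medium. Donor wells were sampled at start and end for recovery. Analysis was LC-MS/MS (positive ESI, MRM), and Papp was calculated from dQ/dt, receiver volume, membrane area and initial concentration.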

[9] = orally administered, 225 mg/kg; cited from earlier work
dog plasma proteins = assay: Plasma protein binding by gel filtration; assay type: in vitro ADME, beagle dog; conditions: 2.7, 13.3 and 40.0 μM, 2 h, 37°C
How it was run: as §2

CYP1A2 = target: T2, CYP1A2 (Homo sapiens, UniProt P05177); assay: CYP inhibition in human liver microsomes; assay type: in vitro ADME; conditions: 1 or 10 μM test article, 20 min, 37°C
T2 sequence (P05177 1-516): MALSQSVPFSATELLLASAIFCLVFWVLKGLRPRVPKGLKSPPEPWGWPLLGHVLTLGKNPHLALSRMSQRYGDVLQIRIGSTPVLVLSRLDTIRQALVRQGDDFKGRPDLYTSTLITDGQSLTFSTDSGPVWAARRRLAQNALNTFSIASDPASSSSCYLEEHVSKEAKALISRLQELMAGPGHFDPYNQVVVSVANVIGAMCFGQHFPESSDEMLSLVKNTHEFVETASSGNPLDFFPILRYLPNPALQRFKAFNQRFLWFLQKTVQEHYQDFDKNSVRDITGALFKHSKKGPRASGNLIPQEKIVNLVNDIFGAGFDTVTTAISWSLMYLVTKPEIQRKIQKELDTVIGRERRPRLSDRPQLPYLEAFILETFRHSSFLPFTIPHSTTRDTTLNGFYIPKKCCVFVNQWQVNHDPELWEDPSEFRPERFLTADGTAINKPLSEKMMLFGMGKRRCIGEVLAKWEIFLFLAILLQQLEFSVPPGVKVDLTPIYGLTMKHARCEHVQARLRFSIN
How it was run: as §1

P-gp = assay: Bi-directional permeability study using Caco-2 cells; conditions: human; for Papp A→B at 120 min, 1 μM: Caco-2, pH 6, Papp A–B (mean); for Papp B→A at 120 min, 1 μM: Caco-2, pH 7.4, Papp B-A (mean)
[10] = negative control; cited from earlier work

CYP3A4, sequence (P08684 whole entry): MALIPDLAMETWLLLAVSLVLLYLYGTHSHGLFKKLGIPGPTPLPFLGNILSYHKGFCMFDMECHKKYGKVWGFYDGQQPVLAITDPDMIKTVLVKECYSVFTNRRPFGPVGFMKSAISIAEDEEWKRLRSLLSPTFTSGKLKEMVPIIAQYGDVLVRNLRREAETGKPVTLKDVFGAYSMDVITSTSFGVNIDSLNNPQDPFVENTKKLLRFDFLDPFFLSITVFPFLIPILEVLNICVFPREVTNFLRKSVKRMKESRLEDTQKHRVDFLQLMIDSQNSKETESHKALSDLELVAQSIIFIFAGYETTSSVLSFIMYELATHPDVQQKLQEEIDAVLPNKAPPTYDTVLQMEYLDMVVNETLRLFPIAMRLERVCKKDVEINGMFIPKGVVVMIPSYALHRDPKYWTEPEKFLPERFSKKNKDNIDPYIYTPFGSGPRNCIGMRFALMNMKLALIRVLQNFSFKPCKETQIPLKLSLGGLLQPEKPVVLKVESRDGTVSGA

## O=C(NCCCN(CCCCN(CCCNC(=O)c1cccc(=O)n1O)C(=O)c1cccc(=O)n1O)C(=O)c1cccc(=O)n1O)c1cccc(=O)n1O [3,4,3-LI(1,2-HOPO)]
CYP3A4
  % CYP activity relative to control: none of the CYP isoforms were significantly influenced
[1]; 1 μM
  % of the initial content remained in simulated gastric fluid: 76%
[1]; 10 μM
  % of the initial content remained in simulated gastric fluid: 72%
Stability in plasma [2]
  stability in plasma (% of test article remaining): No degradation
Stability in plasma [3]
  stability in plasma (% of test article remaining): No degradation
Rat plasma proteins; 2.65 μM
  % protein-bound: below the lower limit of quantitation
Rat plasma proteins; 2.7, 13.3 and 40.0 μM
  extent of plasma protein binding (rank among species): lowest
Stability in plasma [4]
  stability in plasma (% of test article remaining): No degradation
CYP2D6
  % CYP activity relative to control: none of the CYP isoforms were significantly influenced
CYP2C9
  % CYP activity relative to control: none of the CYP isoforms were significantly influenced
Stability in plasma [5]
  stability in plasma (% of test article remaining): No degradation
CYP2B6
  % CYP activity relative to control: none of the CYP isoforms were significantly influenced
Human plasma proteins; 2.65 μM
  % protein-bound: below the lower limit of quantitation
Human plasma proteins; 2.7, 13.3 and 40.0 μM
  extent of plasma protein binding (rank among species): intermediate
[6]; acetate buffer USP pH 4.50, 10 mg/mL
  stability in acidic buffer: stable
[6]; hydrochloric acid buffer USP pH 1.40, 10 mg/mL
  stability in acidic buffer: stable
[6]; pH 1.4, 3 h
  stability in hydrochloric acid buffer without pepsin: stable
[6]; phosphate buffer USP pH 6.80, 10 mg/mL
  stability in acidic buffer: stable
Caco-2 cells; 10 μM + 100 μM ketoconazole
  % Recovery of Test Article A–B (mean): 120.6%
  % Recovery of Test Article B-A (mean): 90.3%
Caco-2 cells; 10 μM
  % Recovery of Test Article A–B (mean): 112.2%
  % Recovery of Test Article B-A (mean): 87.2%
Caco-2 cells; 50 μM + 100 μM ketoconazole
  % Recovery of Test Article A–B (mean): 114.9%
  % Recovery of Test Article B-A (mean): 85.7%
Caco-2 cells; 50 μM
  % Recovery of Test Article A–B (mean): 105.5%
  % Recovery of Test Article B-A (mean): 97.6%
Caco-2 cells; 10 and 50 μM solutions, lower limit of quantitation
  concentration in the receiving wells: < 500 nM
Caco-2 cells; bi-directional, 10 and 50 μM
  permeability across the Caco-2 monolayer: not permeable
CYP2C19
  % CYP activity relative to control: none of the CYP isoforms were significantly influenced
[7]
  % of test article remaining (metabolic stability): no loss of parent test article
[8]
  permeation of the Transwell membrane in the absence of Caco-2 cells: detectable levels
[9]
  plasma concentration: less than 2 μg/mL
Dog plasma proteins
  extent of plasma protein binding (rank among species): greatest
CYP1A2
  % CYP activity relative to control: none of the CYP isoforms were significantly influenced

## C[C@H]1O[C@@H](O[C@H]2[C@@H](O)C[C@H](O[C@H]3[C@@H](O)C[C@H](O[C@H]4CC[C@@]5(C)[C@H](CC[C@@H]6[C@@H]5C[C@@H](O)[C@]5(C)[C@@H](C7=CC(=O)OC7)CC[C@]65O)C4)O[C@@H]3C)O[C@@H]2C)C[C@H](O)[C@@H]1O [digoxin, reference compound]
P-gp; 1 μM + 100 μM ketoconazole
  Papp A→B at 120 min, 1 μM: 3.7 ×10⁻⁶ cm/s
  Papp B→A at 120 min, 1 μM: 1.8 ×10⁻⁶ cm/s
P-gp; 1 μM, control
  Papp A→B at 120 min, 1 μM: 3.1 ×10⁻⁶ cm/s
  Papp B→A at 120 min, 1 μM: 8.6 ×10⁻⁶ cm/s

## CC(C)NCC(O)COc1cccc2ccccc12 (stereo not drawn) [propranolol]
[10]
  stability in gastric fluid: stable
